Each block holds one molecule with its values, some of them ahead of it.
What was measured:
Progesterone receptor [1] = molecular target: T1, Progesterone receptor (Homo sapiens, UniProt P06401); test: Displacement of [3H]R5020 from human PR in human T47D cells by whole cell assay; assay type: cell-based
T1 sequence (P06401 whole entry): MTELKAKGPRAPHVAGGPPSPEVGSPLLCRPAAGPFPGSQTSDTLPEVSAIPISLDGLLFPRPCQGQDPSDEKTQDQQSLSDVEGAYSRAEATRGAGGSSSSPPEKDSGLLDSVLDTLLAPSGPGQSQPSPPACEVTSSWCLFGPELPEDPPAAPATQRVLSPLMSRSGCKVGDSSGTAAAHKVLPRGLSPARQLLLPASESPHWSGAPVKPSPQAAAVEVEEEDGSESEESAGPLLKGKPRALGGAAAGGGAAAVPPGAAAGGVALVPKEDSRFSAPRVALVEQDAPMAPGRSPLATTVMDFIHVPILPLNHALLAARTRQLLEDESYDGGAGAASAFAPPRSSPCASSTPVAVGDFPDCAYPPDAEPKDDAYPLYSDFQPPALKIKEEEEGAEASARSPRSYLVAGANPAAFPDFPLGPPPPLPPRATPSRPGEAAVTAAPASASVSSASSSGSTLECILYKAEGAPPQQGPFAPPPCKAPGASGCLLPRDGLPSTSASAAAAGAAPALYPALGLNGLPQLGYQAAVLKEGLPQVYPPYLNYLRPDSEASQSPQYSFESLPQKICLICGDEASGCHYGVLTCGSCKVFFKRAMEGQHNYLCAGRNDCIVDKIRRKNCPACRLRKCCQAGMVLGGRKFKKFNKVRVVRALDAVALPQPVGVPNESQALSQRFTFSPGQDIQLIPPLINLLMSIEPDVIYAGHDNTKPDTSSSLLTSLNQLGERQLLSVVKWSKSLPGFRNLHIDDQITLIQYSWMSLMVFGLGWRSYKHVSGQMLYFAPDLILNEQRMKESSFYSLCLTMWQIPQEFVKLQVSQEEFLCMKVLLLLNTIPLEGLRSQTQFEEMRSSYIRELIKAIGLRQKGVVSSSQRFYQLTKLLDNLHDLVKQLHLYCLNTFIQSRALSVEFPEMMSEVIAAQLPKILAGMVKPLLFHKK

[2] = Stability in rat liver microsome assessed as half life; assay type: ADME; settings: liver microsomes
Outline: (§1)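 Female rat, cynomolgus monkey and human liver microsome stability; half-life (min) reported.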

[3] = Stability in cynomolgus monkey liver microsome assessed as half life; assay type: ADME, Macaca fascicularis; settings: liver microsomes; outline: as §1
[4] = Stability in human liver microsome assessed as half life; assay type: ADME; settings: liver microsomes; outline: as §1
Progesterone receptor [5] = molecular target: T1, Progesterone receptor; test: Antagonist activity at human PR expressed in human T47D cells assessed as inhibition of progesterone induced alkaline phosphatase; assay type: functional, cell-based
Progesterone receptor [6] = molecular target: T1, Progesterone receptor; test: Agonist activity at human PR expressed in human T47D cells assessed as stimulation of alkaline phosphatase; assay type: functional, cell-based
Outline: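 Cell-based agonist-mode assay in T47D cells, without progesterone. Cells were suspended in DMEM/F12 with 5% charcoal-stripped FBS, then incubated with compound for 24 h at 37 °C in 5% CO2. Cells were lysed in 0.1 M Tris-HCl pH 9.8 with 0.2% Triton, and 4 mM p-nitrophenyl phosphate was added. OD405 was read every 5 min for 30 min. EC50 comes from dose-response analysis and is the mean of at least duplicates.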

Cynomolgus monkey = test: Induction of early menses in cynomolgus monkey at 5 mg/kg, po; assay type: organism-based, Macaca fascicularis; set-up: dose 5 mg/kg, route oral; settings: in vivo
Rattus norvegicus = species on record: Rattus norvegicus; test: Antagonist activity in rat uterus assessed as progesterone-induced decidualization response in stromal cells; assay type: functional
Outline: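 Female rat decidualization model: compound given orally in 0.5% methyl cellulose/2% Tween 80 to antagonize the progesterone-induced decidual response of uterine stromal cells. ED50 reported.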

[7] = Drug level in cynomolgus monkey at […], iv; assay type: ADME, organism-based, Macaca fascicularis; set-up: dose 0.25 mg/kg, route intravenous; settings: in vivo
[8] = Plasma clearance in cynomolgus monkey at […], iv; assay type: ADME, organism-based, Macaca fascicularis; set-up: dose 0.25 mg/kg, route intravenous
[9] = Volume of distribution at steady state in cynomolgus monkey at […], iv; assay type: ADME, organism-based, Macaca fascicularis; set-up: dose 0.25 mg/kg, route intravenous; settings: in vivo, read-out: Vdss
[10] = Drug level in Sprague-Dawley rat at 0.5 mg/kg, iv; assay type: ADME, organism-based; set-up: dose 0.5 mg/kg, route intravenous; settings: in vivo
Outline: (§2)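 Female Sprague–Dawley rats dosed as 1-in-4 cassette or discrete studies. iv in DMSO/PEG200 20:80; po in aqueous 2% Tween 80/0.5% methyl cellulose. Parameters reported: C0, Cmax, t1/2, plasma clearance, Vss, AUC0-inf and %F.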

[11] = Half life in Sprague-Dawley rat at 0.5 mg/kg, iv; assay type: ADME, organism-based; set-up: dose 0.5 mg/kg, route intravenous; settings: in vivo; outline: as §2
[12] = Plasma clearance in Sprague-Dawley rat at 0.5 mg/kg, iv; assay type: ADME, organism-based; set-up: dose 0.5 mg/kg, route intravenous; outline: as §2
[13] = Volume of distribution at steady state in Sprague-Dawley rat at 0.5 mg/kg, iv; assay type: ADME, organism-based; set-up: dose 0.5 mg/kg, route intravenous; settings: in vivo, read-out: Vdss; outline: as §2
[14] = AUC (0 to infinity) in Sprague-Dawley rat at 0.5 mg/kg, iv; assay type: ADME, organism-based; set-up: time infinity, dose 0.5 mg/kg, route intravenous; settings: plasma

SMILES: N#Cc1ccc(-c2ccc3c(c2)CC(=O)N3)[nH]1
- IC50 (Progesterone receptor [5]): 300 nM

SMILES: Cn1c(C#N)ccc1-c1cc2c(cc1F)NC(=O)C2(C)C
- IC50 (Progesterone receptor [5]): 20.3 nM
- half-life [2]: 30 min

SMILES: CC#C[C@]1(O)CC[C@H]2[C@@H]3CCC4=CC(=O)CCC4=C3[C@@H](c3ccc(N(C)C)cc3)C[C@@]21C [MIFEPRISTONE]
- Activity (Cynomolgus monkey): 60%
- ED50 (Rattus norvegicus): 0.7 mg/kg

SMILES: Cn1c(C#N)ccc1-c1cc(F)c2c(c1)C1(CCCCC1)C(=O)N2
- EC50 (Progesterone receptor [6]): 1.3 nM
- IC50 (Progesterone receptor [1]): 3.6 nM

SMILES: CCCN1C(=O)C(C)(C)c2cc(-c3ccc(C#N)n3C)cc(F)c21
- IC50 (Progesterone receptor [5]): 27 nM

SMILES: CCN1C(=O)C(C)(C)c2cc(-c3ccc(C#N)n3C)cc(F)c21
- IC50 (Progesterone receptor [5]): 29 nM

SMILES: Cn1c(C#N)ccc1-c1ccc2c(c1)CC(=O)N2
- IC50 (Progesterone receptor [5]): 20 nM
- IC50 (Progesterone receptor [1]): 80 nM
- half-life [2]: > 30 min
- half-life [3]: > 30 min
- half-life [4]: > 30 min

SMILES: CN1C(=O)C(C)(C)c2cc(-c3ccc(C#N)n3C)cc(F)c21
- IC50 (Progesterone receptor [5]): 15 nM

SMILES: CC(=O)OCN1C(=O)C(C)(C)c2cc(-c3ccc(C#N)n3C)cc(F)c21
- IC50 (Progesterone receptor [5]): 48 nM

SMILES: Cn1c(C#N)ccc1-c1cc(F)c2c(c1)C1(CCCC1)C(=O)N2
- EC50 (Progesterone receptor [6]): 3000 nM
- IC50 (Progesterone receptor [1]): 14.7 nM

SMILES: C=C1CCO[C@]12CC[C@H]1[C@@H]3CCC4=CC(=O)CCC4=C3[C@@H](c3ccc(C(C)=O)cc3)C[C@@]12C
- Activity (Cynomolgus monkey): 50%

SMILES: Cn1c(C#N)ccc1-c1ccc2c(c1F)C(C)(C)C(=O)N2
- IC50 (Progesterone receptor [5]): 5.9 nM
- IC50 (Progesterone receptor [1]): 5.5 nM
- half-life [2]: 2 min

Further lines, results first:

- IC50 (Progesterone receptor [1]): 36 nM
- half-life [2]: 10 min
- half-life [3]: 15 min
- half-life [4]: > 30 min
SMILES: CCC1(CC)C(=O)Nc2ccc(-c3ccc(C#N)n3C)cc21

- EC50 (Progesterone receptor [6]): 300 nM
- IC50 (Progesterone receptor [1]): 8.1 nM
SMILES: Cn1c(C#N)ccc1-c1ccc2c(c1)C1(CCCC1)C(=O)N2

- EC50 (Progesterone receptor [6]): 0.15 nM
- IC50 (Progesterone receptor [1]): 0.5 nM
SMILES: Cn1c(C#N)ccc1-c1ccc2c(c1)C(C)(C)OC(=S)N2 [TANAPROGET]

- IC50 (Progesterone receptor [1]): 4.9 nM
SMILES: Cn1c(C#N)ccc1-c1ccc2c(c1)C(C)(C)OC(=O)N2

- EC50 (Progesterone receptor [6]): 2.3 nM
- IC50 (Progesterone receptor [1]): 3.3 nM
SMILES: Cn1c(C#N)ccc1-c1ccc2c(c1)C1(CCCCC1)C(=O)N2

- IC50 (Progesterone receptor [1]): 22 nM
- half-life [2]: 6 min
- half-life [3]: 13 min
- half-life [4]: > 30 min
- Activity (Cynomolgus monkey): 0%
- C0 [7]: 241 ng/mL
- clearance [8]: 12 mL/min/kg
- Vd [9]: 1.6 L/kg
- C0 [10]: 288 ng/mL
- half-life [11]: 180 min
- clearance [12]: 9 mL/min/kg
- Vd [13]: 2.2 L/kg
- AUC(0-inf) [14]: 937 ng·h/mL
SMILES: Cn1c(C#N)ccc1-c1ccc2c(c1)C(C)(C)C(=O)N2
